# MBD2 DNA inh – MBD2-methylated oligo binding inhibition; Q9UBB5; TR-FRET, MBD2 binding to methylated oligonucleotide; 370,000 compounds, 0.31% hits; inhibition, % at 4.4 µM; AID 686964; in the data active = inhibition above about 13%
# Rin1-Abl PPI inh – blocks binding of human Rin1 to Abl | P00519+Q13671 | 360,000 compounds, 0.4% hits | inhibition, % at 7.35 µM | TR-FRET Rin1/Abl binding, biochemical; in the data active = inhibition above about 5%, passing the limit was not always enough
# UHRF1 MBD2 ctr – UHRF1 methyl-DNA binding inhibition. Q96T88. UHRF1 binding to methylated oligo, TR-FRET. inhibition, % at 4.4 µM. 370,000 compounds, 0.75% hits. AID 687016; in the data active = inhibition above about 21%;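 also: UHRF1 SRA domain binding a hemimethylated CpG hairpin DNA probe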
# Target sequence (Q96T88 whole entry, looked up, the tested form may be a part): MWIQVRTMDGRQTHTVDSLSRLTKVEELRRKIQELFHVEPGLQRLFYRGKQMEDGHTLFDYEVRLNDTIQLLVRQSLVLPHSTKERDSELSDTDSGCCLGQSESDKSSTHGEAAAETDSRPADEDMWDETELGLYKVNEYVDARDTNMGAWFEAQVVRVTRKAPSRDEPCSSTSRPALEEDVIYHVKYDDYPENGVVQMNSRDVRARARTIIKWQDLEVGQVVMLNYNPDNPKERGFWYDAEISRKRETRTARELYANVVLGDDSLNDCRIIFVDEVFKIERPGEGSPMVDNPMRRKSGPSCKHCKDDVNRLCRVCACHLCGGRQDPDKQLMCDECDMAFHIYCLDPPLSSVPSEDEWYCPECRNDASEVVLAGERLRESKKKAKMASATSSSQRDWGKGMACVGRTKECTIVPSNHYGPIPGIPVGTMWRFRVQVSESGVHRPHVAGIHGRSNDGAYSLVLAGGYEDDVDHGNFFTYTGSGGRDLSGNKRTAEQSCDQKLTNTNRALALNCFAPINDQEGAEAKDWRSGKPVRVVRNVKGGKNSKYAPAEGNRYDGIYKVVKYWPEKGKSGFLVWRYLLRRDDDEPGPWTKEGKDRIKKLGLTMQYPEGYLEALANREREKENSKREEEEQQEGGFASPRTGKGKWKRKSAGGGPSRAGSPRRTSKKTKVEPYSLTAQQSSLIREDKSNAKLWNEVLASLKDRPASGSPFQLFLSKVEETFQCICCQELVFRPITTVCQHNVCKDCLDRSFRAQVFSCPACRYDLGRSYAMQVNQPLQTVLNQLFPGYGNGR
# TDP2 inh – blocks human TDP2 phosphodiesterase activity; recombinant TDP2, T5PNP hydrolysis, p-nitrophenol absorbance 415 nm; inhibition, % at 12.8 µM; 370,000 compounds, 0.34% hits; O95551;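 active = inhibition above the mean of all tested compounds plus 3 SD, set per campaign, cut at about 25% in these data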
#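 Test system: Human TDP2 enzyme | Reagent: 5 mM T5PNP | Compound dosing: 12.8 µM single point, 1% DMSO | Incubation: Enzyme reaction with compound for 2 h at 37 °C | Technique: p-Nitrophenol epi absorbance | Read-out: % inhibition relative to enzyme-containing and enzyme-free wells | Benchmarks: High control without enzyme, low control DMSO plus TDP2 | Replicates: Singlicate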
# LEDGF integ inh – blocks HIV-1 LEDGF/p75-dependent DNA integration; 370,000 compounds, 0.64% hits; TR-FRET IN-LEDGF/p75 DNA integration, Eu/Cy5; inhibition, % at 3.7 µM; AID 743269;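 active = inhibition above the screen-wide mean plus 3 SD, cut at about 13% in these data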;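 also: signal is the Cy5 over europium emission ratio at 671 and 618 nm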
# Numbers stand for hits; i = inactive; nt = no result given. Rows were chosen to be rich in hits. Some 1.9% of all compounds tested hit in one or more screens of this group.
SMILES,MBD2 DNA inh,Rin1-Abl PPI inh,UHRF1 MBD2 ctr,TDP2 inh,LEDGF integ inh
COc1cccc(/C=N\N2CCN(c3ccc(C)cc3)CC2)c1O,i,nt,i,i,i
CCc1ccc2[nH]c(=O)c(C3C(C#N)=C(N)Oc4c3ccc3cccnc43)cc2c1 (configuration not stated),i,10.0,i,i,i
FC(F)(F)c1ccccc1Cn1ccc2ccc(-c3ccc4ccn(Cc5ccccc5C(F)(F)F)c4c3)cc21,i,nt,i,i,i
CC(C)(C)[C@@H]1C=C(C(=O)NC2CC2)O[C@H](OCc2ccc(CO)cc2)C1,i,i,37.2,i,i
COc1cccc(C2c3c(oc4ccccc4c3=O)C(=O)N2CCCN2CCOCC2)c1OC (configuration not stated),i,i,50,i,i
Cn1ccnc1C(=O)c1cc(SCC(=O)NCc2ccccc2)nc2ccccc12,i,i,26,i,i
CCOP(=O)(OCC)c1nc(-c2cccc3ccccc23)oc1NCc1ccc(OC)cc1,i,i,24.5,i,i
COc1ccc(B(O)O)c(CN2CCN(C(=O)OC(C)(C)C)CC2)c1,i,i,i,i,i
CN(C)NC(=S)NC(=O)C12CC3CC(CC(C3)C1)C2,i,i,i,i,i
Cc1ccc(C(=O)NC2CCS(=O)(=O)C2)cc1S(=O)(=O)N1CCCCCC1 (configuration not stated),i,i,23,i,i
C=CCN1C(=O)[C@H](CC(=O)NCc2ccccc2)[C@@]2(C(=O)OCC)CCCC=C12,i,nt,i,i,i
COC(=O)[C@]12C[C@H](CC(=O)N3CCCCC3)C(=O)N(Cc3ccc4c(c3)OCO4)C1=C[C@H](C(C)(C)C)O[C@@H]2C,i,nt,i,i,i
CC(C)[C@H](NC(=O)[C@@H](N)Cc1ccccc1)C(=O)N1CCC2CCN(Cc3ccccc3)CC21 (some centres not stated),i,nt,i,i,i
CS(=O)(=O)N1CCC(C(=O)Nc2c(F)cccc2F)CC1,i,i,i,i,i
CCn1c(=O)n(CC)c2cc(N3CCCC3)c(NC(=O)c3ccccc3F)cc21,i,i,i,i,i
CCCc1cc2c(OC(=O)CC)c(-c3ccc(C(=O)OCC)o3)c(=O)oc2cc1OC,i,i,24.2,i,i
C[C@@H]1CN([C@H](C)CO)S(=O)(=O)c2ccc(Br)cc2O[C@H]1CN(C)C(=O)C1CC1,i,i,21,i,i
COC(=O)[C@H](Cc1ccccc1)NP(=O)(OC)[C@@H](C)NC(=O)OCc1ccccc1 (some centres not stated),i,nt,i,i,i
CN(C)CCNC(=O)c1cccc2ccc(-c3ccc(-c4ccccc4)cc3)nc12,i,i,37,i,i
Cc1nnn(C23CC4CC(CC(CC(=O)Nc5ccc(C)c(Cl)c5)(C4)C2)C3)n1,i,i,27,i,i
O=C(Nc1cccc([N+](=O)[O-])c1)NC1CCCCN(Cc2ccc(Cl)cc2)C1=O (configuration not stated),i,nt,i,i,i
CC1CC(C)CN(C(=O)c2ccc(CSc3nc4ccncc4[nH]3)cc2)C1 (configuration not stated),i,i,34,i,i
O=S1(=O)c2c(cccc2N2CC[C@@H](O)C2)OCCCN1C1CC1,i,nt,i,i,i
O=C(CSc1nc2ccccc2o1)NC(=O)NCc1ccco1,i,i,i,i,i
Cc1ccc(-c2nc3ncccn3c2NC(=O)Nc2ccc(OC(F)(F)F)cc2)cc1,i,nt,i,i,i
SMILES,MBD2 DNA inh,Rin1-Abl PPI inh,UHRF1 MBD2 ctr,TDP2 inh,LEDGF integ inh
NC(=O)Nc1ccc(C(=O)OCC(=O)N(Cc2ccccc2)C2CCS(=O)(=O)C2)cc1 (configuration not stated),i,i,i,i,i
CCOc1ncccc1C(=O)N1CCN(C(=O)c2ccccc2)CC1,i,i,21,i,i
CCCc1cc(=O)oc2cc(C)c(CN3CCCC3)c(O)c12,i,i,i,i,13
Cc1ccccc1N=C1NC(=O)/C(=C/c2cccn2C)S1,i,i,i,i,i
O=C(CSc1cccc[n+]1[O-])Nc1cc2c(cc1Cl)C(=O)c1ccccc1C2=O,i,i,i,i,i
CCOC(=O)[C@]12CCCC=C1N(CCCOC)C(=O)[C@@H]2CC(=O)N1CCC(c2ccccc2)CC1,i,nt,i,i,i
N#CCC[C@H]1CC[C@]2(CCCN(C(=O)c3ccno3)C2)O1,i,nt,i,i,i
COc1ccc(C(=O)Cn2nnc(-c3ccccc3-n3cnnn3)n2)cc1,i,i,34,i,i
Cc1cc(C)nc(SCc2ccc(F)cc2)n1,i,i,23,i,i
CCCCCCN1CCN(C2CN(Cc3cn(Cc4cc(C)cc(C)c4)nn3)S(=O)(=O)C2)CC1 (configuration not stated),i,nt,23,i,i
Cc1ccc(OCc2nnc(SCC(=O)Nc3ccccc3-c3ccccc3)n2Cc2ccco2)cc1,i,nt,i,i,i
CC(NC(=O)c1ccc(S(=O)(=O)N(C)C)cc1)c1ccccc1 (configuration not stated),i,i,21,i,i
COC(=O)[C@]12C[C@H](CC(=O)N3CCCCC3)C(=O)N(CCc3ccc(OC)c(OC)c3)C1=C[C@H](C1CCCC1)O[C@@H]2C,i,nt,i,i,i
CCN(CCNC(=O)c1ccc(CSc2nc3ccncc3[nH]2)cc1)c1ccccc1,i,i,i,i,i
O=C(C1CCCCC1)n1ccc2ccc(-c3ccc4ccn(Cc5ccccc5)c4c3)cc21,i,nt,i,i,i
C[C@H]1CN([C@@H](C)CO)S(=O)(=O)c2ccc(Br)cc2O[C@H]1CN(C)C(=O)c1cccnc1,i,i,24,i,i
COc1ccc(C(=O)CSc2nnc(-c3cccc(Cl)c3)n2Cc2ccco2)cc1,i,nt,i,i,i
Cc1ccc(-n2nc(-c3ccco3)cc2C(=O)O)cc1,i,i,31.2,i,i
CC(COc1cccc(F)c1)CN1CCC(C(O)(c2ccccc2)c2ccccc2)CC1 (configuration not stated),i,nt,i,i,i
Cc1cc(C)n2nc(CC(=O)NCc3ccc(F)cc3)nc2n1,i,i,99,i,i
Cc1cc(C)c(C#N)c(SCC(=O)Nc2ccc3c(c2)OCO3)n1,i,i,i,i,i
O=C(c1cc(Cl)ccc1F)N1CCCC(c2nc(-c3cccs3)no2)C1 (configuration not stated),i,nt,i,i,i
O=C(Cn1nnc(-c2ccccc2)n1)Nc1cccc(S(=O)(=O)N2CCOCC2)c1,i,i,28.9,i,i
COc1cc(NC(=O)c2noc3c2CCC3)c(OC)cc1Cl,i,i,27.8,i,i
CCn1c(=O)n(CC)c2cc(N3CCCC3)c(NC(=O)c3ccccc3C)cc21,i,i,23,i,i
CN1C2=N[C@H](c3cccc(C(F)(F)F)c3)CC(=O)N2/C(=C\c2ccccc2)[C@H]1c1ccccc1,i,nt,i,i,i
